Results reported in publication PMC5481492 (Chemico-biological interactions, 2016).
Read-outs that look alike come from different tables or passages of the source. Each block holds one compound with its values, some of them ahead of it.

What was measured:
horse liver ADH1E F93A [1] = target: T1, horse liver ADH1E F93A (Equus caballus, UniProt P00327, F94A); assay: Steady-state kinetics, F93A enzyme; format: biochemical; conditions: for Ratio of V/Km for (R)- to (S)-enantiomers: enantioselectivity; for Michaelis constant for coenzyme (Ka NAD+, Kq NADH): both substrates varied; for Ki: read-out: Inhibition constant for coenzyme (Kia NAD+, Kiq NADH)
horse liver ADH1E S48T [2] = target: T2, horse liver ADH1E S48T (Equus caballus, UniProt P00327, S49T); assay: Steady-state kinetics, S48T enzyme; format: biochemical; conditions: for Ratio of V/Km for (R)- to (S)-enantiomers: enantioselectivity; for Michaelis constant for coenzyme (Ka NAD+, Kq NADH) / Ki / Turnover number (V1/Et ethanol oxidation, V2/Et acetaldehyde reduction): pH 8.0, 25 °C; for Michaelis constant for coenzyme (Ka NAD+, Kq NADH): both substrates varied; for Ki: read-out: Inhibition constant for coenzyme (Kia NAD+, Kiq NADH)
[3] = target: T3, horse liver ADH1E (EqADH1E), wild-type (Equus caballus, UniProt P00327); assay: Steady-state kinetics, wild-type enzyme; format: biochemical; conditions: enantioselectivity
[4] = target: T4, horse liver ADH1E S48T/F93A (Equus caballus, UniProt P00327, F94A/S49T); assay: Steady-state kinetics, S48T/F93A enzyme; format: biochemical; conditions: for Increase of the R/S ratio (inversion of enantioselectivity) as compared to wild-type enzyme: S48T/F93A relative to wild-type; for Ratio of V/Km for (R)- to (S)-enantiomers: enantioselectivity; for Michaelis constant for coenzyme (Ka NAD+, Kq NADH) / Ki / Turnover number (V1/Et ethanol oxidation, V2/Et acetaldehyde reduction): pH 8.0, 25 °C; for Michaelis constant for coenzyme (Ka NAD+, Kq NADH): both substrates varied; for Ki: read-out: Inhibition constant for coenzyme (Kia NAD+, Kiq NADH)
[5] = target: T3, horse liver ADH1E (EqADH1E), wild-type; conditions: pH 8.5, 25 °C, cited from earlier work
[6] = target: T4, horse liver ADH1E S48T/F93A; assay: Transient; format: biochemical; conditions: pH 8.0, 25 °C; 2 mM NAD+ (oxidation) or stoichiometric NADH (reduction)
Procedure, shortened: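 Stopped-flow (three-syringe, 2.5 ms dead time) at 25 °C in 33 mM sodium phosphate, 0.25 mM EDTA, pH 8.0. Enzyme at 6–15 μN (active sites) was mixed with 2 mM NAD⁺ and varied alcohol (oxidation), or with NADH equal to the enzyme concentration and varied carbonyl compound (reduction). A328 bursts (Δε 5500 M⁻¹cm⁻¹) were fitted as first-order; rate constants were analysed against substrate concentration.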

[7] = target: T3, horse liver ADH1E (EqADH1E), wild-type; conditions: value in parentheses; cited from earlier work
horse liver ADH1E F93A [8] = target: T1, horse liver ADH1E F93A; assay: Transient; format: biochemical; conditions: for K m (transient reaction) / k max (transient oxidation): pH 8.0, 25 °C, 2 mM NAD+
horse liver ADH1E F93A [9] = target: T1, horse liver ADH1E F93A; conditions: cited from earlier work; for Substrate deuterium isotope effect on k max: value in brackets
horse liver ADH1E S48A = horse liver ADH1E S48A (Equus caballus, UniProt P00327, S49A); assay: Steady-state kinetics, S48A enzyme; format: biochemical; conditions: pH 8.0, 25 °C; for Michaelis constant for coenzyme (Ka NAD+, Kq NADH): both substrates varied; for Ki: read-out: Inhibition constant for coenzyme (Kia NAD+, Kiq NADH)
[10] = target: T3, horse liver ADH1E (EqADH1E), wild-type; conditions: pH 8.0, 25 °C; cited from earlier work
[11] = target: T3, horse liver ADH1E (EqADH1E), wild-type; conditions: cited from earlier work
[12] = target: T4, horse liver ADH1E S48T/F93A; assay: Inhibition of ethanol oxidation, S48T/F93A enzyme; format: biochemical
horse liver ADH1E F93A [13] = target: T1, horse liver ADH1E F93A; assay: Inhibition of ethanol oxidation, F93A enzyme; format: biochemical
horse liver ADH1E S48T [14] = target: T2, horse liver ADH1E S48T; assay: Inhibition of ethanol oxidation, S48T enzyme; format: biochemical
[15] = competitive against ethanol, pH 8.0, 25 °C

T4 sequence (P00327 whole entry S49T/F94A): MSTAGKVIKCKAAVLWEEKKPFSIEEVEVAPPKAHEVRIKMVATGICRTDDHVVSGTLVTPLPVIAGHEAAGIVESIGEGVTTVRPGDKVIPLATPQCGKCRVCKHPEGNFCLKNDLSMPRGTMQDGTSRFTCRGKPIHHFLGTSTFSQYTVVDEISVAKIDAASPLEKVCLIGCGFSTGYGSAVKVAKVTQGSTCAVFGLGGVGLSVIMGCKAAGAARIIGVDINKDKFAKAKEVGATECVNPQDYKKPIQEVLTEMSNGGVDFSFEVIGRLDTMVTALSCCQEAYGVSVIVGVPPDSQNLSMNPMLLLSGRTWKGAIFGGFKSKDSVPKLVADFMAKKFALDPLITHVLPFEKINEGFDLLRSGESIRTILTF
T1 sequence (P00327 whole entry F94A): as the sequence (P00327 whole entry S49T/F94A) above, with T49S counted along it
Sequence of horse liver ADH1E S48A (P00327 whole entry S49A): as the sequence (P00327 whole entry S49T/F94A) above, with T49A, A94F counted along it
T3 sequence (P00327 whole entry): as the sequence (P00327 whole entry S49T/F94A) above, with T49S, A94F counted along it
T2 sequence (P00327 whole entry S49T): as the sequence (P00327 whole entry S49T/F94A) above, with A94F counted along it

Ratio of V/Km for (R)- to (S)-enantiomers (horse liver ADH1E F93A [1]): 0.62 | Ratio of V/Km for (R)- to (S)-enantiomers (horse liver ADH1E S48T [2]): 0.023 | Ratio of V/Km for (R)- to (S)-enantiomers [3]: 0.0034 | Increase of the R/S ratio (inversion of enantioselectivity) as compared to wild-type enzyme [4]: 590 fold | Ratio of V/Km for (R)- to (S)-enantiomers [4]: 2.0
SMILES: CCCCCCC(C)O (stereo not shown) [2-Octanol, 2-octanol]

K m (transient reaction) (horse liver ADH1E F93A [8]): 1.3 mM | k max (transient oxidation) (horse liver ADH1E F93A [8]): 29 s⁻¹ | K m (transient reaction) [6]: 4.9 mM | k max (transient oxidation or reduction) [6]: 16 s⁻¹
SMILES: CC[C@H](C)O [(S)-2-Butanol, (S)-2-butanol]
k max (transient oxidation or reduction) [7]: 2.5 s⁻¹

K m (transient reaction) [6]: 15 mM | k max (transient oxidation or reduction) [6]: 78 s⁻¹
SMILES: OCc1ccccc1 [Benzyl alcohol, benzyl alcohol]
k max (transient oxidation or reduction) (horse liver ADH1E F93A [9]): 3.3 s⁻¹ | Substrate deuterium isotope effect on k max (horse liver ADH1E F93A [9]): 4.0 | K m (transient reaction) [7]: 0.03 mM | k max (transient oxidation or reduction) [7]: 24 s⁻¹

Ki [12, 15]: 8.1 µM
SMILES: c1cn[nH]c1 [Pyrazole, pyrazole]
Ki [11]: 0.2 µM | Type of inhibition [12]: competitive inhibitor against varied concentrations of ethanol

Ki (horse liver ADH1E F93A [13]): 51 µM | Ki [12]: > 10000 µM | Ki (horse liver ADH1E S48T [14]): 740 µM
SMILES: OCc1c(F)c(F)c(F)c(F)c1F [pentafluorobenzyl alcohol, 2,3,4,5,6-pentafluorobenzyl alcohol]
Ki [11, 15]: 0.52 µM

The next lines start with the compound.

SMILES: CCC(C)O (stereo not shown) [2-Butanol, 2-butanol]
Ratio of V/Km for (R)- to (S)-enantiomers (horse liver ADH1E F93A [1]): 1.1 | Ratio of V/Km for (R)- to (S)-enantiomers (horse liver ADH1E S48T [2]): 0.88 | Ratio of V/Km for (R)- to (S)-enantiomers [3]: 0.45 | Increase of the R/S ratio (inversion of enantioselectivity) as compared to wild-type enzyme [4]: 10 fold | Ratio of V/Km for (R)- to (S)-enantiomers [4]: 4.3

SMILES: CCC(C)=O [2-Butanone, 2-butanone]
Binding rate constant k−6 ([5]; (pro-R)-2-butanone pathway): 6.5 M⁻¹ s⁻¹ | Dissociation rate constant k6 ([5]; (pro-R)-2-butanone pathway): 4.3 s⁻¹ | Binding rate constant k−6 ([5]; (pro-S)-2-butanone pathway): 180 M⁻¹ s⁻¹ | Dissociation rate constant k6 ([5]; (pro-S)-2-butanone pathway): 2.5 s⁻¹ | K m (transient reaction) [6]: 29 mM | k max (transient oxidation or reduction) [6]: 0.14 s⁻¹ | k max (transient oxidation or reduction) [7]: 0.12 s⁻¹ | Km ([4]; ketone reduction, 0.1 mM NADH): 12.7 ± 0.9 mM | V2/Et ([4]; ketone reduction, 0.1 mM NADH): 0.081 ± 0.002 s⁻¹

SMILES: CC[C@@H](C)O [(R)-2-Butanol, (R)-2-butanol]
K m (transient reaction) (horse liver ADH1E F93A [8]): 1.2 mM | k max (transient oxidation) (horse liver ADH1E F93A [8]): 44 s⁻¹ | K m (transient reaction) [6]: 26 mM | k max (transient oxidation or reduction) [6]: 130 s⁻¹ | k max (transient oxidation or reduction) [7]: 15 s⁻¹

SMILES: O=Cc1ccccc1 [Benzaldehyde, benzaldehyde]
k max (transient oxidation or reduction) (horse liver ADH1E F93A [9]): 2.2 s⁻¹ | Substrate deuterium isotope effect on k max (horse liver ADH1E F93A [9]): 3.4 | K m (transient reaction) [6]: 0.26 mM | k max (transient oxidation or reduction) [6]: 0.67 s⁻¹ | K m (transient reaction) [7]: 0.49 mM | k max (transient oxidation or reduction) [7]: 320 s⁻¹

SMILES: NC(=O)C1=CN([C@@H]2O[C@H](COP(=O)(O)OP(=O)(O)OC[C@H]3O[C@@H](n4cnc5c(N)ncnc54)[C@H](O)[C@@H]3O)[C@@H](O)[C@H]2O)C=CC1 [NADH]
Michaelis constant for coenzyme (Ka NAD+, Kq NADH) (horse liver ADH1E F93A [1]; pH 8.0, 25 °C): 1.9 µM | Ki (horse liver ADH1E F93A [1]; pH 8.0, 25 °C): 0.036 µM | Michaelis constant for coenzyme (Ka NAD+, Kq NADH) (horse liver ADH1E S48A): 44 µM | Ki (horse liver ADH1E S48A): 21 µM | Rate constant for binding of NADH (horse liver ADH1E F93A [8]; transient kinetics, stated in a paragraph on the F93A and S48T/F93A enzymes): 1e+07 M⁻¹ s⁻¹ | Michaelis constant for coenzyme (Ka NAD+, Kq NADH) (horse liver ADH1E S48T [2]): 6.3 µM | Ki (horse liver ADH1E S48T [2]): 0.57 µM | Michaelis constant for coenzyme (Ka NAD+, Kq NADH) [10]: 5.8 µM | Michaelis constant for coenzyme (Ka NAD+, Kq NADH) [4]: 5.0 µM | Ki [4]: 0.054 µM

SMILES: NC(=O)c1ccc[n+]([C@@H]2O[C@H](COP(=O)([O-])OP(=O)(O)OC[C@H]3O[C@@H](n4cnc5c(N)ncnc54)[C@H](O)[C@@H]3O)[C@@H](O)[C@H]2O)c1 [NAD^+]
Michaelis constant for coenzyme (Ka NAD+, Kq NADH) (horse liver ADH1E F93A [1]; pH 8.0, 25 °C): 3.3 µM | Ki (horse liver ADH1E F93A [1]; pH 8.0, 25 °C): 44 µM | Michaelis constant for coenzyme (Ka NAD+, Kq NADH) (horse liver ADH1E S48A): 200 µM | Ki (horse liver ADH1E S48A): 110 µM | Michaelis constant for coenzyme (Ka NAD+, Kq NADH) (horse liver ADH1E S48T [2]): 11 µM | Ki (horse liver ADH1E S48T [2]): 15 µM | Michaelis constant for coenzyme (Ka NAD+, Kq NADH) [10]: 3.9 µM | Michaelis constant for coenzyme (Ka NAD+, Kq NADH) [4]: 4.4 µM | Ki [4]: 33 µM

SMILES: CC=O [acetaldehyde]
Turnover number (V1/Et ethanol oxidation, V2/Et acetaldehyde reduction) (horse liver ADH1E F93A [1]; pH 8.0, 25 °C): 20 s⁻¹ | Turnover number (V1/Et ethanol oxidation, V2/Et acetaldehyde reduction) (horse liver ADH1E S48A): 0.29 s⁻¹ | K m (transient reaction) [6]: 150 mM | k max (transient oxidation or reduction) [6]: 58 s⁻¹ | K m (transient reaction) [7]: 2.1 mM | k max (transient oxidation or reduction) [7]: 390 s⁻¹ | Turnover number (V1/Et ethanol oxidation, V2/Et acetaldehyde reduction) (horse liver ADH1E S48T [2]): 20 s⁻¹ | Turnover number (V1/Et ethanol oxidation, V2/Et acetaldehyde reduction) [10]: 47 s⁻¹ | Turnover number (V1/Et ethanol oxidation, V2/Et acetaldehyde reduction) [4]: 35 s⁻¹

SMILES: CCO [ethanol]
Catalytic efficiency (V1/EtKb, V2/EtKp) (horse liver ADH1E F93A [1]; pH 8.0, 25 °C): 1.7 mM⁻¹ s⁻¹ | Turnover number (V1/Et ethanol oxidation, V2/Et acetaldehyde reduction) (horse liver ADH1E F93A [1]; pH 8.0, 25 °C): 0.35 s⁻¹ | Turnover number (V1/Et ethanol oxidation, V2/Et acetaldehyde reduction) (horse liver ADH1E S48A): 0.01 s⁻¹ | K m (transient reaction) (horse liver ADH1E F93A [8]): 26 mM | k max (transient oxidation) (horse liver ADH1E F93A [8]): 22 s⁻¹ | K m (transient reaction) [6]: 38 mM | k max (transient oxidation or reduction) [6]: 72 s⁻¹ | K m (transient reaction) [7]: 4.1 mM | k max (transient oxidation or reduction) [7]: 180 s⁻¹ | Turnover number (V1/Et ethanol oxidation, V2/Et acetaldehyde reduction) (horse liver ADH1E S48T [2]): 1.7 s⁻¹ | Catalytic efficiency (V1/EtKb, V2/EtKp) [10]: 10 mM⁻¹ s⁻¹ | Turnover number (V1/Et ethanol oxidation, V2/Et acetaldehyde reduction) [10]: 3.5 s⁻¹ | Turnover number (V1/Et ethanol oxidation, V2/Et acetaldehyde reduction) [4]: 0.29 s⁻¹

SMILES: OCC(F)(F)C(F)(F)C(F)(F)F [heptafluorobutanol]
Ki [11]: 5.3 µM | Ki [12, 15]: 53 µM

SMILES: CC(O)c1ccccc1 (stereo not shown) [sec-Phenethyl alcohol, sec-phenethyl alcohol]
Ratio of V/Km for (R)- to (S)-enantiomers (horse liver ADH1E F93A [1]): 0.34 | Ratio of V/Km for (R)- to (S)-enantiomers [3]: 0.067 | Increase of the R/S ratio (inversion of enantioselectivity) as compared to wild-type enzyme [4]: 190 fold | Ratio of V/Km for (R)- to (S)-enantiomers [4]: 13.

SMILES: OCC(F)(F)F [trifluoroethanol, 2,2,2-trifluoroethanol]
Ki (horse liver ADH1E F93A [13]): 53 µM | Ki [11, 15]: 8.4 µM | Ki [12]: 600 µM | Type of inhibition [12]: uncompetitive inhibitor against varied concentrations of NAD^+ | Ki (horse liver ADH1E S48T [14]): 98 µM
